Data on 1 compound can be found in ChEMBL document CHEMBL2046351, “Discovery of cyclic sulfone hydroxyethylamines as potent and selective β-site APP-cleaving enzyme 1 (BACE1) inhibitors: structure-based design and in vivo reduction of amyloid β-peptides” (J Med Chem, 2012).

The target of one data set is Cathepsin D (Homo sapiens, UniProt P07339). Put plainly: Inhibition of human recombinant CatD using Mca-GKPILFFRLK(DNP)-dR-NH2 as substrate after 1 hr by fluorescence analysis.
Data set [1] relates to MDR1 (human). Put plainly: Apparent permeability across MDCK cells expressing human MDR1 at 5 uM after 2 hrs by LC-MS analysis. It counts as ADME, cell-based, Canis lupus familiaris. Conditions: dog. The essentials: (§1)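 MDCK cells retrovirally transduced with human MDR1, seeded on transwells ≥3 days; bidirectional transport at 5 μM, 2 h, 37 °C, LC/MS quantitation. Papp = (dQ/dt)/(A·C0), A 0.11 cm2; ER = Papp B>A / Papp A>B. Means of at least three experiments.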

In data set [2] the test system is MDR1 (human). Put plainly: Efflux ratio of permeability from basolateral to apical over apical to basolateral side of MDCK cells expressing human MDR1 at 5 uM after 2 hrs by LC/MS analysis. Type of data set: ADME, cell-based, Canis lupus familiaris. Conditions: dog. In short, it runs like this: as §1
A short description of data set [3]: AUC (0 to infinity) in C57BL/6 mouse at 2 umol/kg, iv dosed in N-methyl pyrrolidone/blank plasma (10:90 v/v) by LC/MS/MS analysis. Type of data set: ADME, organism-based. Details: dose 2 umol/kg, time infinity, route intravenous. The essentials:
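Male C57BL/6 mice got a single injection into the saphenous vein under light anaesthesia at 5 mL/kg. Blood was taken at 5 and 30 min and 1, 2, 4, 6 and 8 h (n = 3 per time). Blood was extracted by acetonitrile precipitation and quantified by LC-MS/MS against a weighted linear calibration. AUC came from noncompartmental analysis with 1/Y weighting.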

Data set [4] in a line: Blood clearance in C57BL/6 mouse at 2 umol/kg, iv dosed in N-methyl pyrrolidone/blank plasma (10:90 v/v) by LC/MS/MS analysis. Type of data set: ADME, organism-based. The essentials:
(§2)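 Male C57BL/6 mice, saphenous vein injection under light anesthesia, 5 mL/kg. Blood at 5, 30 min and 1, 2, 4, 6, 8 h; brain at 5 min, 1, 4, 8 h; n = 3/time. LC-MS/MS after acetonitrile precipitation (brain water-homogenized). Noncompartmental analysis, 1/Y weighting, terminal slope from ≥3 points.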

Data set [5] in a line: Volume of distribution at steady state in C57BL/6 mouse at 2 umol/kg, iv dosed in N-methyl pyrrolidone/blank plasma (10:90 v/v) by LC/MS/MS analysis. Type of data set: ADME, organism-based. Conditions: read-out: Vdss. In short, it runs like this: as §2
Data set [6] in a line: Half life in C57BL/6 mouse at 2 umol/kg, iv dosed in N-methyl pyrrolidone/blank plasma (10:90 v/v) by LC/MS/MS analysis. It counts as ADME, organism-based. In short, it runs like this: as §2
The nature of data set [7]: AUC (0 to infinity) in C57BL/6 mouse at 30 umol/kg, po dosed in carboxymethyl cellulose 0.5% w/v in water/Tween 80 (99.5/0.5, v/v) by LC/MS/MS analysis. Details: dose 30 umol/kg, route oral, time infinity. It counts as ADME, organism-based. The settings on record: in vivo. In short, it runs like this: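 Male C57BL/6 mice were dosed by oral gavage at 10 mL/kg. Blood was sampled at 0.25, 0.5, 1, 2, 4 and 6 h postdose, extracted by acetonitrile precipitation and quantified by LC-MS/MS (typical LLOQ 0.4 ng/mL). AUCinf was obtained by noncompartmental analysis of concentration–time profiles, weighting 1/Y, with at least three terminal log-linear points.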

A short description of data set [8]: Oral bioavailability in C57BL/6 mouse at 30 umol/kg dosed in carboxymethyl cellulose 0.5% w/v in water/Tween 80 (99.5/0.5, v/v) by LC/MS/MS analysis. Type of data set: ADME, organism-based. Conditions: in vivo. In short, it runs like this:
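Oral gavage (10 mL/kg) to male C57BL/6 mice with iv reference segment (2 μmol/kg, NMP/blank plasma 10:90). Noncompartmental analysis of LC-MS/MS blood profiles, 1/Y weighting; %F = dose-normalized oral AUC / dose-normalized iv AUC × 100, assuming linear pharmacokinetics between doses.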

The test system of data set [9] is Brain. Description: Drug uptake in C57BL/6 mouse brain at 60 umol/kg, po dosed in carboxymethyl cellulose 0.5% w/v in water/Tween 80 (99.5/0.5, v/v) measured 1 hr post dosing by LC/MS/MS analysis. Type of data set: ADME, organism-based. Conditions: in vivo. In short, it runs like this: (§3)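 Male C57BL/6 mice dosed by oral gavage, 10 mL/kg. Blood sampled 0.25, 0.5, 1, 2, 4, 6 h; brain at 1 and/or 4 h; n = 3 per time. Blood acetonitrile-precipitated, brain water-homogenized then precipitated; LC-MS/MS with weighted linear calibration.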

The nature of data set [10]: Drug uptake in C57BL/6 mouse blood at 60 umol/kg, po dosed in carboxymethyl cellulose 0.5% w/v in water/Tween 80 (99.5/0.5, v/v) measured 1 hr post dosing by LC/MS/MS analysis. Type of data set: ADME, organism-based. The settings on record: read-out: Drug uptake. In short, it runs like this: as §3
Data set [11] concerns Brain. Put plainly: Drug uptake in C57BL/6 mouse brain at 60 umol/kg, po dosed in carboxymethyl cellulose 0.5% w/v in water/Tween 80 (99.5/0.5, v/v) measured 4 hrs post dosing by LC/MS/MS analysis. Type of data set: ADME, organism-based. The settings on record: in vivo. The essentials:
as §3

The nature of data set [12]: Drug uptake in C57BL/6 mouse blood at 60 umol/kg, po dosed in carboxymethyl cellulose 0.5% w/v in water/Tween 80 (99.5/0.5, v/v) measured 4 hrs post dosing by LC/MS/MS analysis. Type of data set: ADME, organism-based. Conditions: read-out: Drug uptake. In short, it runs like this: as §3
Data set [13] is described as follows: Ratio of drug uptake in brain to blood in C57BL/6 mouse at 60 umol/kg, po dosed in carboxymethyl cellulose 0.5% w/v in water/Tween 80 (99.5/0.5, v/v) measured 1 hr post dosing by LC/MS/MS analysis. It counts as ADME, organism-based. In short, it runs like this:
as §3

Data set [14] is described as follows: Ratio of drug uptake in brain to blood in C57BL/6 mouse at 60 umol/kg, po dosed in carboxymethyl cellulose 0.5% w/v in water/Tween 80 (99.5/0.5, v/v) measured 4 hrs post dosing by LC/MS/MS analysis. It counts as ADME, organism-based. The essentials:
as §3

The species entered for another data set is Homo sapiens. Put plainly: Selectivity index, ratio of IC50 for human recombinant CatD to IC50 for human recombinant BACE1.
A further data set has as its target Beta-secretase 1 (Homo sapiens, UniProt P56817).

Structures are written as SMILES.

Chain of Beta-secretase 1 (P56817 whole entry): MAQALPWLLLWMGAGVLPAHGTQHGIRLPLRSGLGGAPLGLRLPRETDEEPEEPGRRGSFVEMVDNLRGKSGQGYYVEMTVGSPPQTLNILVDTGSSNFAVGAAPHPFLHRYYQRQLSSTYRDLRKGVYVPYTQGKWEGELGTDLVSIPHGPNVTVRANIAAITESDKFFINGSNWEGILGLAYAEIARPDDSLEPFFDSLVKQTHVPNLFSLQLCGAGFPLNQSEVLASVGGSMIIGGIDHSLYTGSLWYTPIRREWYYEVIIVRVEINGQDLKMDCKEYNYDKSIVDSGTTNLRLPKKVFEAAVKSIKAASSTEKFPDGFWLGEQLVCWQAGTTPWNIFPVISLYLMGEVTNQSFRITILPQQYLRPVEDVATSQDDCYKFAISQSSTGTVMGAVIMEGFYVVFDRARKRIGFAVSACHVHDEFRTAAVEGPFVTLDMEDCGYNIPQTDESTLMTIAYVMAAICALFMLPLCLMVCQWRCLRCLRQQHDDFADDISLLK
Chain of Cathepsin D (P07339 65-162 limits assumed): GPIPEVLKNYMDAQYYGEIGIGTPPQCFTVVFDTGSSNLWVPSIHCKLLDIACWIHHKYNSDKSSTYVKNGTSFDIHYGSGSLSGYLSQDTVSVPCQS
Chain of Cathepsin D (P07339 169-412 limits assumed): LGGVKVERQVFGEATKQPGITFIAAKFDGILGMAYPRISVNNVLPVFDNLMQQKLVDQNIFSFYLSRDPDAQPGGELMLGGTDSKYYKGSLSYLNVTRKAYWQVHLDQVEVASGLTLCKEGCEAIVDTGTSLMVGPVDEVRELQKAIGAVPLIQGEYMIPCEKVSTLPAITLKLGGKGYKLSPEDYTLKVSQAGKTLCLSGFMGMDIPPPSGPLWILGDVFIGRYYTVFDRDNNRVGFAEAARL

As usually defined, the IC50 is the concentration at which inhibition is half-maximal. One may read the Papp as the rate of passage across a membrane or cell layer, normalised by area and donor concentration. In general, efflux ratio refers to a quotient of directional permeabilities that is used to spot active efflux. One may read the AUC(0-inf) as total exposure, with the tail of the curve extrapolated. A higher AUC(0-inf) goes with more exposure. As usually defined, the clearance is a measure of how efficiently the substance is removed, as volume per time. The term half-life denotes the time needed for the level to fall by half in the phase considered. As a reminder, the bioavailability is dose-corrected exposure relative to a reference, in per cent. Low values mean little systemic uptake, high ones much systemic uptake. Usually Kp stands for the ratio of the level in a tissue or fluid to that in plasma or blood. As for `CC(C)(C)c1cccc(CN[C@H]2CS(=O)(=O)C[C@@H](Cc3ccc(N)c(Br)c3)[C@@H]2O)c1`, the IC50 on Cathepsin D is 720 nM; against Beta-secretase 1, 140 nM. In the data set with MDR1 (human) [1], the Papp at 2 h, 5 µM worked out at 13 ×10⁻⁶ cm/s. For the same compound, in the data set with MDR1 (human) [2], the efflux ratio at 2 h, 5 µM turned out to be 2. Besides, the total exposure AUC(0-inf) stood at 4.09 µM·h in data set [3] and 6.43 µM·h in data set [7]. In addition, the clearance in data set [4] came out at 8.1 mL/min/kg. The Vd in [5] was found to be 1.6 L/kg. In addition, the half-life in data set [6] was 4 h. In [8], this compound yielded a bioavailability of 10%. Moreover, the figures for the Drug uptake with Brain [9] and in the data set with Brain [11] were 2.17 nmol/g and 1.92 nmol/g, respectively. Further, the concentration at 1 h in data set [10] stood at 4.07 µM. Besides, the concentration at 4 h in [12] was found to be 2.98 µM. Further, in data set [13], the Kp at 1 h worked out at 0.5. Also, in [14], the concentration ratio (Kp) at 4 h was 0.6. Besides, the Ratio IC50 in the data set listed under Homo sapiens was found to be 5.
